From ChEMBL document CHEMBL3608299, “Identification of N-acylhydrazone derivatives as novel lactate dehydrogenase A inhibitors” (Eur J Med Chem, 2015) come the findings set out here.

The target in series [1] is T1, L-lactate dehydrogenase A chain (Homo sapiens, UniProt P00338). Kind of series: Inhibition of human liver purified lactate dehydrogenase-A using pyruvate as substrate assessed as NADH oxidation for 3 mins by fluorimetric method. In short, it runs like this:
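Purified human LDH-A was run in a fluorimetric assay. Values were obtained from triplicate points and given as mean ± standard deviation.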

Series [2] has as its target T1, L-lactate dehydrogenase A chain. The series can be described thus: Inhibition of lactate dehydrogenase-A in human Raji cells assessed as reduction of intracellular lactate level after 3 hrs. The series is classed as cell-based. In outline: (§1)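 Raji Burkitt's lymphoma cells (MYC-overexpressing) were used for lactic acid production and cell proliferation. All points were run in triplicate and reported as mean ± standard deviation.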

Series [3] has as its system Raji. Kind of series: Antiproliferative activity against human Raji cells after 24 hrs by Trypan blue exclusion method. The series is classed as functional, cell-based. In outline: as §1
The target of series [4] is T1, L-lactate dehydrogenase A chain. The series can be described thus: Inhibition of human liver purified lactate dehydrogenase-A using pyruvate as substrate assessed as disappearance of NADH fluorescence. In short, it runs like this:
(§2)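 Purified human LDH-A enzymatic assays were run. Inhibition constants (Ki) were calculated separately versus pyruvate and versus NADH as the varied substrate.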

Series [5] shares this target. The series can be described thus: Inhibition of human liver purified lactate dehydrogenase-A using NADH as substrate assessed as disappearance of NADH fluorescence. In short, it runs like this:
as §2

Series [6] shares this target. Kind of series: Inhibition of lactate dehydrogenase-A in human Raji cells assessed as reduction of intracellular lactate level at 40 uM after 3 hrs. It counts as cell-based.
Series [7] relates to Raji. The series can be described thus: Antiproliferative activity against human Raji cells at 40 uM after 24 hrs by Trypan blue exclusion method. The series is classed as functional.
Series [8] has as its system Raji. The series can be described thus: Cell cycle arrest in human Raji cells assessed as accumulation at S phase at 40 uM after 18 hrs using propidium iodide staining by flow cytometry. It counts as functional, cell-based. The settings on record: in the assay text read “accumulation at G2/M phase” for “accumulation at S phase”. In short, it runs like this:
(§3)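 Raji cells were exposed for 18 h, then stained with propidium iodide. Cell cycle phase distribution (S, G2/M fractions) was measured by flow cytometry and tested for statistical significance against untreated cells.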
A general note: In flow cytometry, cells or beads pass a laser one at a time.

The test system of series [9] is Raji. Kind of series: Cell cycle arrest in human Raji cells assessed as accumulation at G2/M phase at 40 uM after 18 hrs using propidium iodide staining by flow cytometry. The series is classed as functional, cell-based. In short, it runs like this: as §3
Series [10] deals with T1, L-lactate dehydrogenase A chain. The series can be described thus: Inhibition of lactate dehydrogenase-A in human Raji cells assessed as reduction of NAD+ regeneration at 40 uM. The series is classed as cell-based. In short, it runs like this: (§4)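 Intracellular NAD+ and NADH were measured in Raji cells after 18 h exposure to assess the redox balance. The shift was evaluated against untreated cells with statistical testing.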

Series [11] deals with Raji. Kind of series: Induction of apoptosis in human Raji cells assessed as increase of BCL2 protein expression at 40 uM after 18 hrs by Western blotting. The series is classed as functional, cell-based. In outline:
(§5)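 After 18 h exposure, Raji cell lysates were analysed by Western blot for the mitochondrial apoptosis regulators BAX and BCL2. The fold change was expressed versus untreated control.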

Series [12] concerns Raji. The series can be described thus: Induction of apoptosis in human Raji cells assessed as increase of BAX protein expression at 40 uM after 18 hrs by Western blotting relative to control. It counts as functional. In short, it runs like this:
as §5
Background: In western blotting, separated proteins are transferred to a membrane and probed.

Series [13] deals with Raji. The series can be described thus: Potentiation of cisplatin-induced cytotoxicity against human Raji cells assessed as combination index at 40 uM after 24 hrs by Trypan blue exclusion method relative to control. The series is classed as functional. In outline:
(§6)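 Each chemotherapeutic agent was first titrated on Raji cells to its lowest dose giving a statistically significant viability effect at 24 h. That dose was then combined with a fixed concentration of the test agent, and a combination index was calculated, where 0.8–1.2 indicates additivity. Experiments were repeated twice.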

The subject of series [14] is Raji. Kind of series: Potentiation of daunomycin-induced cytotoxicity against human Raji cells assessed as combination index at 40 uM after 24 hrs by Trypan blue exclusion method relative to control. It counts as functional. In short, it runs like this: as §6
Series [15] relates to Raji. Kind of series: Potentiation of etoposide-induced cytotoxicity against human Raji cells assessed as combination index at 40 uM after 24 hrs by Trypan blue exclusion method relative to control. It counts as functional. In outline:
as §6

Series [16] deals with Raji. Kind of series: Potentiation of sunitinib-induced cytotoxicity against human Raji cells assessed as combination index at 40 uM after 24 hrs by Trypan blue exclusion method relative to control. It counts as functional. In outline:
as §6

Series [17] can be described thus: Cytotoxicity against lymphocytes (unknown origin) assessed as cell viability at 200 uM after 24 hrs by Trypan blue exclusion method. The series is classed as cell-based. The settings on record: lymphocyte. In outline: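 Viability of normal lymphocytes after treatment was compared with Raji cultures across a concentration range up to 200. Significance was assessed by ANOVA.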

Series [18] deals with T1, L-lactate dehydrogenase A chain. The series can be described thus: Inhibition of lactate dehydrogenase-A in human Raji cells assessed as NAD level per 10^6 cells at 40 uM after 18 hrs (reference value: 365 pmol). The series is classed as cell-based. In outline:
as §4

The target is the same in series [19]. The series can be described thus: Inhibition of lactate dehydrogenase-A in human Raji cells assessed as NADH level per 10^6 cells at 40 uM after 18 hrs (reference value: 24 pmol). It counts as cell-based. In short, it runs like this:
as §4

Calls of active or inactive are those of the source. The rule behind the calls is not given here.

Consider `COc1cc(C(=O)N/N=C/c2ccc(-c3ccc(C(=O)O)cc3)o2)cc(OC)c1OC`, for which the IC50 (as a rule, the concentration needed to halve the response being measured) in [1] turned out to be 125 µM; in [2] it was 134 µM; with Raji [3], 100 µM.

As for `COc1cc(C(=O)N/N=C/c2cc(-c3cccc(C(=O)O)c3)co2)cc(OC)c1OC`, the half-inhibitory concentration (IC50) was determined as 32 µM in series [1], 52 µM in [2] and 48 µM in the series with Raji [3].

In the case of `COc1cc(C(=O)N/N=C/c2ccc(-c3cccc(C(=O)O)c3)s2)cc(OC)c1OC`, the IC50 in [1] came out at 41 µM; in [2] it was 105 µM; in the series on Raji [3], 95 µM.

Consider `N#CCC(=O)N/N=C/c1cccc(-c2ccc(C(=O)O)cc2)n1`, for which the IC50 in series [1] is over 200 µM.

Turning to `O=C(O)c1cccc(-c2ccc(/C=N/NC(=O)c3cccnc3)o2)c1`, the IC50 in series [1] was 43 µM; in series [2], over 200 µM; with Raji [3] it was over 200 µM.

As to `COc1cc(C(=O)N/N=C/c2ccc(-c3cccc(C(=O)O)c3)o2)cc(OC)c1OC`, the IC50 in series [1] turned out to be 37 µM; in [2], 42 µM; in the series on Raji [3] it was 38 µM. The results for the Ki in series [4] and in series [5] were 39 µM and 47 µM, respectively. Moreover, the inhibition (usually how much of the control response was suppressed) in series [6] was determined as 50%. The compound also returned an inhibition at 40 µM with Raji [7] of 50%. For the same compound, the result in the series on Raji [8] and with Raji [9] was Active. Moreover, the inhibition entry in series [10] was “Active”. Besides, the result in the series with Raji [11] was inactive. Also, the “fold change (FC)” value in the series on Raji [12] amounted to 6.7. In addition, the CI is reported as 1 in the series on Raji [13], 0.88 in the series with Raji [14], 0.86 in the series with Raji [15] and 1.08 with Raji [16]. Besides, the Activity entry was “Non-toxic” in series [17], 351 pmol in series [18] and 26 pmol in series [19].

Consider `O=C(O)c1cccc(-c2ccc(/C=N/NC(=O)c3ccc4[nH]ccc4c3)o2)c1`, for which the IC50 in series [1] stood at 38 µM; in series [2] it was 100 µM; in the series with Raji [3] it was 115 µM.

As for `O=C(O)c1cccc(-c2ccc(/C=N/NC(=O)c3ccc4[nH]ncc4c3)o2)c1`, the IC50 in [1] was 41 µM; in series [2], over 200 µM; in the series on Raji [3], 45 µM.

Regarding `COc1cc(C(=O)N/N=C/c2cccc(-c3cccc(C(=O)O)c3)n2)cc(OC)c1OC`, the 50% inhibitory concentration (IC50) in series [1] is over 200 µM.

As for `O=C(O)c1cccc(-c2ccc(/C=N/NC(=O)c3cccc(CO)c3)o2)c1`, the values for the IC50 (in series [1]; in series [2]; in the series on Raji [3]) were 46 µM, over 200 µM and over 200 µM, respectively.

Take `N#CCC(=O)N/N=C/c1ccc(-c2cccc(C(=O)O)c2)o1`: the IC50 is 48 µM in [1], 115 µM in series [2] and 64 µM with Raji [3].

With `COC(=O)c1cccc(-c2ccc(/C=N/NC(=O)c3cccnc3)o2)c1`, in [1], the IC50 is over 200 µM.

Turning to `COc1cc(C(=O)N/N=C/c2c[nH]c(-c3cccc(C(=O)O)c3)c2)cc(OC)c1OC`, the values for the IC50 (in series [2]; with Raji [3]) were over 200 µM and 80 µM, respectively.

For `N#CCC(=O)N/N=C/c1ccc(-c2ccc(C(=O)O)cc2)o1`, the concentration for half-maximal inhibition (IC50) is 37 µM in series [1] and over 200 µM in [2].
